The conditions of data set [1]: not told; cited from earlier work.
For data set [2] the following is noted: humans, 24h after oral administration of ^14C-labeled 4AP; cited from earlier work.
Data set [3] is classed as in vivo, mice. The essentials: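 Mice (isoflurane-anesthetized or awake) given IV tracer (>99% radiochemical purity, in 95% 20 mM sodium phosphate pH 8.0/5% EtOH); euthanized 35 min later. Brain homogenized in 0.4 N HClO4 (~1:2 w/v) by 30 s ultrasonication at 4 °C, spun 21,000 RCF, 8 °C, 7 min. Plasma and pH-neutralized supernatant passed through 10K filter, then radio-HPLC on C18 with 10 mM NH4HCO3 pH 8.0/MeCN (96:4). Samples kept on ice. Percent parent fraction reported.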

The conditions of data set [4]: cited from earlier work.
The format of data set [5] is in vivo, mice. This is another data set of the same source.
For data set [6] the following is noted: cited from earlier work. The source holds these as a separate data set.
Data set [7] relates to CYP2E1. Conditions: humans, DSF treatment; cited from earlier work.
Data set [8] relates to CYP2E1. Conditions: in vitro competition assay; cited from earlier work.

Where two headings read alike, the source gives them in different places.

With `Nc1c(O)cncc1F` [5-hydroxy-3F4AP], in data set [1], the “permeability across an artificial brain membrane” value is listed as “low permeability”.
As to `Nc1ccncc1` [4AP, 4-aminopyridine], in data set [2], the “radioactive species recovered in urine corresponding to the unchanged drug” value is listed as ~ 90%.
As to `Nc1ccncc1[18F]` [[^18F]3F4AP, 3-[^18F]fluoro-4-aminopyridine], in data set [3] (brain, awake mice, 35 min post-tracer, n = 8, mean ± SEM), the “percent parent fraction in brain (%PFawk-br)” value is 80.3 ± 2.7%. In addition, the “proportion of radiometabolites in the brain, anesthetized mice” value in data set [3] (brain, isoflurane-anesthetized mice, 35 min) is 1.6%. In addition, the “percent parent fraction in brain (%PFiso-br)” value in data set [3] (brain, isoflurane-anesthetized mice, 35 min post-tracer, n = 5, mean ± SEM) worked out at 98.4 ± 0.2%. Also, the “concentration of metabolites in plasma, awake mice” value in data set [3] (plasma, awake mice, 35 min) was 82.3%. The “percent parent fraction in plasma (%PFawk-pl)” value in data set [3] (plasma, awake mice, 35 min post-tracer, n = 11, mean ± SEM) amounted to 17.7 ± 1.7%. Also, the “concentration of metabolites in plasma, anesthetized mice” value in data set [3] (plasma, isoflurane-anesthetized mice, 35 min) was found to be 25.2%. In addition, in data set [3] (plasma, isoflurane-anesthetized mice, 35 min post-tracer, n = 10, mean ± SEM), the “percent parent fraction in plasma (%PFiso-pl)” value came to 74.8 ± 1.6%. For the same molecule, the “brain SUV 90 min post-injection” value in data set [4] (awake humans, brain TAC, Fig. 3A) is given as 0.54; in data set [6] (anesthetized NHPs, brain TAC, Fig. 3A), ~ 1.50. The “SUV90 min-WB (human)” value in data set [4] (awake humans, whole blood, 90 min) is on record as 0.87. Further, the “parent remaining in blood” value in data set [4] (humans, 1h post-injection) is on record as “less than 50%”. The “SUV35 min-br (awk mice)” value in data set [5] (brain, 35 min post-injection, IV, awake mice, n = 20, mean ± SEM) came to 0.28 ± 0.04. Also, the “WB and brain SUV values, awake vs anesthetized mice” value in data set [5] (euthanized at 60 sec (1 min) post-tracer injection, Fig. S1) is “no significant differences”. The “SUV35 min-WB (awk mice)” value in data set [5] (whole blood, 35 min post-injection, IV, awake mice, mean ± SEM) came to 0.51 ± 0.05. Also, the “SUV35 min-WB (iso mice)” value in data set [5] (whole blood, 35 min post-injection, IV, isoflurane-anesthetized mice, mean ± SEM) is recorded as 0.66 ± 0.08. Further, the “brain uptake SUV at 4 min” value in data set [6] (NHPs, brain, 4 min) is over 3. Also, in data set [6] (NHPs, up to 2h post-injection), the “parent fraction (metabolic stability)” value is over 90%. Moreover, the “SUV90 min-WB (NHP)” value in data set [6] (anesthetized NHPs, whole blood, 90 min) was 0.946.
As to `CCN(CC)C(=S)SSC(=S)N(CC)CC` [DSF, disulfiram], the “prevention of clinical isoflurane metabolism” value in data set [7] is reported as 80–90%.
Consider `Nc1ccncc1F` [3F4AP, 3-fluoro-4-aminopyrdine], for which the “affinity of CYP2E1 relative to the affinity for 4AP” value in data set [8] is recorded as 50 times.
`Nc1cc[n+]([O-])cc1F` [3F4AP N-oxide]: in data set [1], the “permeability across an artificial brain membrane” value is “low permeability”.

The values are drawn from publication PMC11482445 (Journal of neurochemistry, 2024).
